Experimental data: ChEMBL document CHEMBL1667791, “Opioid bifunctional ligands from morphine and the opioid pharmacophore Dmt-Tic” (Eur J Med Chem, 2011)
Calls of active or inactive are those of the source. The calls are words filed in the database; no cut-off is given here.

Tests used:
[1] = molecular target: T1, Kappa-type opioid receptor (Homo sapiens, UniProt P41145); experiment: Agonist activity at human kappa opioid receptor expressed in CHO cells by [35S]GTPgammaS binding assay relative to control; type: functional, cell-based
T1 sequence (P41145 whole entry): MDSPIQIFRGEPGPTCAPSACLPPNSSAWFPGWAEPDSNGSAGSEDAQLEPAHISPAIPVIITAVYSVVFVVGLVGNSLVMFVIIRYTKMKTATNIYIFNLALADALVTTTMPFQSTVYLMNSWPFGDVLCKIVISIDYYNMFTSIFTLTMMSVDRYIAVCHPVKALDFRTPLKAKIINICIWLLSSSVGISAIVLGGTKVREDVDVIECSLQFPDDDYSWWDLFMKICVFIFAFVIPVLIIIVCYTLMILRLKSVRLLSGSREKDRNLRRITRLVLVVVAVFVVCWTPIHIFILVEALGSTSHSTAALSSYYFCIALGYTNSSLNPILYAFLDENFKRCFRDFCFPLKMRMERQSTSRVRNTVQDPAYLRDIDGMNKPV
Summary of the method: (§1)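 [35S]GTPγS binding (0.080 nM final) on membranes from CHO cells stably expressing human δ (10 μg), μ (7.5 μg) or κ (15 μg) receptors. Twelve compound concentrations were tested in 50 mM Tris-HCl pH 7.4 with 3 mM MgCl2, 0.2 mM EGTA, 3 μM GDP and 100 mM NaCl, for 60 min at 30 °C. Nonspecific binding was set with 10 μM GTPγS. Samples were filtered and counted. Emax was taken relative to basal (0%). Values are mean ± S.E.M., ≥3 experiments in triplicate.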

Mu-type opioid receptor [2] = molecular target: T2, Mu-type opioid receptor (Homo sapiens, UniProt P35372); experiment: Antagonist activity at human mu opioid receptor expressed in CHO cells assessed as inhibition of DAMGO-induced [35S]GTPgammaS binding relative to control; type: functional, cell-based
T2 sequence (P35372 whole entry): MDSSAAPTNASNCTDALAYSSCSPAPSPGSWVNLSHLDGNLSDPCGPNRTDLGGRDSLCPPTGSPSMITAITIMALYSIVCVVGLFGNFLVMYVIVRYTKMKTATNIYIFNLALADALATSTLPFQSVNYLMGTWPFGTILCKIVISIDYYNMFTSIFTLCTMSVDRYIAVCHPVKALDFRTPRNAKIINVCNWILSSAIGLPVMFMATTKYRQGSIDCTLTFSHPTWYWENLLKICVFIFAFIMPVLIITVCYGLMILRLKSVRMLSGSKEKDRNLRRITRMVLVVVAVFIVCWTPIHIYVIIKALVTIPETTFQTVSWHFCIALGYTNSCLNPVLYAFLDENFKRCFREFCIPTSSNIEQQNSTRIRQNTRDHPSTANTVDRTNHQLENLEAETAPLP
Summary of the method: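 Human μ-receptor CHO membranes (7.5 μg) were incubated with twelve compound concentrations plus 200 nM DAMGO and 0.080 nM [35S]GTPγS. Nonspecific binding was set with 10 μM GTPγS. Read by filtration and scintillation counting.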

Mu-type opioid receptor [3] = molecular target: T2, Mu-type opioid receptor; experiment: Agonist activity at human mu opioid receptor expressed in CHO cells by [35S]GTPgammaS binding assay relative to control; type: functional, cell-based; summary of the method: as §1
[4] = molecular target: T1, Kappa-type opioid receptor; experiment: Antagonist activity at human kappa opioid receptor expressed in CHO cells assessed as inhibition of […]-induced [35S]GTPgammaS binding relative to control; type: functional, cell-based
[5] = molecular target: T3, Delta-type opioid receptor (Homo sapiens, UniProt P41143); experiment: Antagonist activity at human delta opioid receptor expressed in CHO cells assessed as inhibition of […]-induced [35S]GTPgammaS binding relative to control; type: functional, cell-based
T3 sequence (P41143 whole entry): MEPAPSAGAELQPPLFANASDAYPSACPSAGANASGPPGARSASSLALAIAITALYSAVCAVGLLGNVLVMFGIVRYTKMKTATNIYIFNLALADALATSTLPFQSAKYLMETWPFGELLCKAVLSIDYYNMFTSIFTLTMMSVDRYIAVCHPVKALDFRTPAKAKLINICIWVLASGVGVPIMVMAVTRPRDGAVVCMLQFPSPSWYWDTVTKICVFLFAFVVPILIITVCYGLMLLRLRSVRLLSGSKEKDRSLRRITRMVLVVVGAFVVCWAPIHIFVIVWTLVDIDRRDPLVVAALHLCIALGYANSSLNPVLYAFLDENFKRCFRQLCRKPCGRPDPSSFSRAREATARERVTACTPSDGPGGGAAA

Homo sapiens [6] = species: Homo sapiens; experiment: Selectivity ratio of Ki for human kappa opioid receptor to Ki for human mu opioid receptor
Homo sapiens [7] = species: Homo sapiens; experiment: Selectivity ratio of Ki for human kappa opioid receptor to Ki for human delta opioid receptor
[8] = molecular target: T1, Kappa-type opioid receptor; experiment: Displacement of [3H]U69593 from human kappa opioid receptor expressed in CHO cells after 60 mins by scintillation counting; type: cell-based
[9] = molecular target: T1, Kappa-type opioid receptor; experiment: Antagonist activity at human kappa opioid receptor expressed in CHO cells assessed as inhibition of […]-induced [35S]GTPgammaS binding; type: functional, cell-based
Homo sapiens [10] = species: Homo sapiens; experiment: Selectivity ratio of Ki for human mu opioid receptor to Ki for human delta opioid receptor
[11] = molecular target: T3, Delta-type opioid receptor; experiment: Agonist activity at human delta opioid receptor expressed in CHO cells by [35S]GTPgammaS binding assay relative to control; type: functional, cell-based; summary of the method: as §1
[12] = molecular target: T3, Delta-type opioid receptor; experiment: Antagonist activity at human delta opioid receptor expressed in CHO cells assessed as inhibition of […]-induced [35S]GTPgammaS binding; type: functional, cell-based
[13] = molecular target: T3, Delta-type opioid receptor; experiment: Displacement of [3H]naltrindole from human delta opioid receptor expressed in CHO cells after 3 hrs by scintillation counting; type: cell-based
Mu-type opioid receptor [14] = molecular target: T2, Mu-type opioid receptor; experiment: Displacement of [3H]DAMGO from human mu opioid receptor expressed in CHO cells after 60 mins by scintillation counting; type: cell-based
Mu-type opioid receptor [15] = molecular target: T2, Mu-type opioid receptor; experiment: Antagonist activity at human mu opioid receptor expressed in CHO cells assessed as inhibition of DAMGO-induced [35S]GTPgammaS binding; type: functional, cell-based

Compound: Cc1cc(O)cc(C)c1C[C@@H](C(=O)N1Cc2ccccc2C[C@H]1C(=O)NCCC(=O)OC1=C2O[C@H]3[C@@H](O)C=C[C@H]4[C@H]5CC(C=C1)C2[C@]43CCN5C)N(C)C (stereo partly drawn)
- Emax [1]: 41%
- Imax (Mu-type opioid receptor [2]): 69%
- Emax (Mu-type opioid receptor [3]): 14%
- Imax [4]: inactive
- Imax [5]: 120%

Compound: Cc1cc(O)cc(C)c1C[C@@H](C(=O)N1Cc2ccccc2C[C@H]1C(=O)NCCC(=O)O)N(C)C
- Ratio Ki (Homo sapiens [6]): > 2.2

Compound: Cc1cc(O)cc(C)c1C[C@@H](C(=O)N1Cc2ccccc2C[C@H]1C(=O)O)N(C)C
- Ratio Ki (Homo sapiens [6]): > 4.3
- Ratio Ki (Homo sapiens [7]): > 3740

Compound: Cc1cc(O)cc(C)c1C[C@@H](C(=O)N1Cc2ccccc2C[C@H]1C(=O)OC1=C2O[C@H]3[C@@H](O)C=C[C@H]4[C@H]5CC(C=C1)C2[C@]43CCN5C)N(C)C (stereo partly drawn)
- Ki [8]: 12 nM
- Emax [1]: 2.6%
- IC50 [9]: 3100 nM
- Ratio Ki (Homo sapiens [10]): 1.5
- Emax [11]: -4.9%
- IC50 [12]: 1.7 nM
- Ki [13]: 1.6 nM
- Imax (Mu-type opioid receptor [2]): 97%
- Emax (Mu-type opioid receptor [3]): 0.43%
- Imax [4]: 99%
- Ratio Ki (Homo sapiens [6]): 11
- Ki (Mu-type opioid receptor [14]): 1.1 nM
- IC50 (Mu-type opioid receptor [15]): 13 nM
- Ratio Ki (Homo sapiens [7]): 7.5
- Imax [5]: 120%
